The source made the active and inactive calls. The calls are words filed in the database; no cut-off is given here.
Columns and labels:
[1] = molecular target: Bromodomain adjacent to zinc finger domain protein 2B (Homo sapiens) (UniProt Q9UIF8); experiment: Binding affinity to human recombinant His6-tagged BAZ2B (S1858 to S1972 residues) expressed in Escherichia coli BL21 (DE3) cells assessed as change in melting temperature at 200 uM incubated for 30 mins by SYPRO orange dye based thermal shift assay
Chain of Bromodomain adjacent to zinc finger domain protein 2B (Homo sapiens) (Q9UIF8 whole entry, the tested form may be a part): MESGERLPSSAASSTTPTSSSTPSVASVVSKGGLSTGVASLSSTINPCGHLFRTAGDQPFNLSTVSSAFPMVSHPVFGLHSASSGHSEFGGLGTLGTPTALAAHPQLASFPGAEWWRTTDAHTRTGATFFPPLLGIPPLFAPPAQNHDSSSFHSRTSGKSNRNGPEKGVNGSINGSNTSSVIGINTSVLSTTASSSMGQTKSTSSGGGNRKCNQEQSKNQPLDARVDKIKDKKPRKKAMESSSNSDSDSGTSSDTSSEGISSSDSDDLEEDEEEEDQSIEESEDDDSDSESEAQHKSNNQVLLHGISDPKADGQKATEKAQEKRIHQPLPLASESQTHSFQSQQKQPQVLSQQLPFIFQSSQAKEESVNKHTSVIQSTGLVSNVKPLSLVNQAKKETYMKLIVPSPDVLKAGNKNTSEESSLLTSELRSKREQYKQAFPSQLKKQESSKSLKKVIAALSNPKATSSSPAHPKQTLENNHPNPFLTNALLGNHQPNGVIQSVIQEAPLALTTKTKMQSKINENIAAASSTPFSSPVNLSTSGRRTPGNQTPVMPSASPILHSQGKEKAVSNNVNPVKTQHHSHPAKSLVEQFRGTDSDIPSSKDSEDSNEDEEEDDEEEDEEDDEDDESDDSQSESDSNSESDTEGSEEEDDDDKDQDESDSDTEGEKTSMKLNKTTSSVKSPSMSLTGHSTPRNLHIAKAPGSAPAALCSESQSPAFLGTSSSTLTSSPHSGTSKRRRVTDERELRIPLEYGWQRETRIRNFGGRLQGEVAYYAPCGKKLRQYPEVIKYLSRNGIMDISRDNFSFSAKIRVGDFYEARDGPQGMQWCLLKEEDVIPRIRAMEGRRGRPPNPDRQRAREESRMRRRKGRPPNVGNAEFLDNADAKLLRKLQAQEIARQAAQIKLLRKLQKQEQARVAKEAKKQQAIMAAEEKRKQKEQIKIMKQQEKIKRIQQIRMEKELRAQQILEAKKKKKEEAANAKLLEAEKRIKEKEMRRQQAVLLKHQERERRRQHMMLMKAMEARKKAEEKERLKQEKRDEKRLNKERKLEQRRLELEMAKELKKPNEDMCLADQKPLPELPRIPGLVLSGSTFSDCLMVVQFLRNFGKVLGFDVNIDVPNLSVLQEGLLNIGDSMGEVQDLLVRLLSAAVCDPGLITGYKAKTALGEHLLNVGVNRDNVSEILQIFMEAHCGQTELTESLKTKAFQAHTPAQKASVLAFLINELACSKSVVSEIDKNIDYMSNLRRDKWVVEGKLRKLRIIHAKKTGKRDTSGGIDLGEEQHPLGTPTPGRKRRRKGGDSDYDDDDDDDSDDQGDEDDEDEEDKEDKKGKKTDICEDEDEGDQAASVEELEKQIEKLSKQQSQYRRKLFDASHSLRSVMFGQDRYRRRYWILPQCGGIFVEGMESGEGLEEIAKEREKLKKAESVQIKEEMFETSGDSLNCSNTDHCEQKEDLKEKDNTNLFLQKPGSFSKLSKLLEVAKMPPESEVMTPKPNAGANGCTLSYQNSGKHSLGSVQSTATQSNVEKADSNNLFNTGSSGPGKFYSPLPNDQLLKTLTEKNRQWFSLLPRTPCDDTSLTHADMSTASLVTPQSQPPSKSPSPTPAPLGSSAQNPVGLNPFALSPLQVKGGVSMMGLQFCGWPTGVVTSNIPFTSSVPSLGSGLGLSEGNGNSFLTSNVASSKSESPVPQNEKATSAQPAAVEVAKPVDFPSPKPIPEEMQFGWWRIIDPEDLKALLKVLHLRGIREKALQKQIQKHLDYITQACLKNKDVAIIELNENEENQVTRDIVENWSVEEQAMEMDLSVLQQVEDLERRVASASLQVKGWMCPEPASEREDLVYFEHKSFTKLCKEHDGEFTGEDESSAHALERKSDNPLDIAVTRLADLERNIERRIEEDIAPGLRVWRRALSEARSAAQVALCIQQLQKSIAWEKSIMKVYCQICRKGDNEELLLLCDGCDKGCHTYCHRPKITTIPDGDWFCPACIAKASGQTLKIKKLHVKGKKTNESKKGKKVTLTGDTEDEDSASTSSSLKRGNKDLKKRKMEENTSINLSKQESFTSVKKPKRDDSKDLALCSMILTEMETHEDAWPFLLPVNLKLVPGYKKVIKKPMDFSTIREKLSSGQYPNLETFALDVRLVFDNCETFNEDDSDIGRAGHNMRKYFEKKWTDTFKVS
Summary of the method: (§1)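 Thermal shift assay measuring change in melting temperature of each isolated bromodomain module in the presence of compound versus without.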

[2] = molecular target: T1, Bromodomain-containing protein 1 (Homo sapiens) (UniProt O95696); experiment: Binding affinity to human recombinant His6-tagged BRD1 (E556 to A688 residues) expressed in Escherichia coli BL21 (DE3) cells assessed as change in melting temperature at 200 uM incubated for 30 mins by SYPRO orange dye based thermal shift assay; summary of the method: as §1
T1 sequence (whole entry): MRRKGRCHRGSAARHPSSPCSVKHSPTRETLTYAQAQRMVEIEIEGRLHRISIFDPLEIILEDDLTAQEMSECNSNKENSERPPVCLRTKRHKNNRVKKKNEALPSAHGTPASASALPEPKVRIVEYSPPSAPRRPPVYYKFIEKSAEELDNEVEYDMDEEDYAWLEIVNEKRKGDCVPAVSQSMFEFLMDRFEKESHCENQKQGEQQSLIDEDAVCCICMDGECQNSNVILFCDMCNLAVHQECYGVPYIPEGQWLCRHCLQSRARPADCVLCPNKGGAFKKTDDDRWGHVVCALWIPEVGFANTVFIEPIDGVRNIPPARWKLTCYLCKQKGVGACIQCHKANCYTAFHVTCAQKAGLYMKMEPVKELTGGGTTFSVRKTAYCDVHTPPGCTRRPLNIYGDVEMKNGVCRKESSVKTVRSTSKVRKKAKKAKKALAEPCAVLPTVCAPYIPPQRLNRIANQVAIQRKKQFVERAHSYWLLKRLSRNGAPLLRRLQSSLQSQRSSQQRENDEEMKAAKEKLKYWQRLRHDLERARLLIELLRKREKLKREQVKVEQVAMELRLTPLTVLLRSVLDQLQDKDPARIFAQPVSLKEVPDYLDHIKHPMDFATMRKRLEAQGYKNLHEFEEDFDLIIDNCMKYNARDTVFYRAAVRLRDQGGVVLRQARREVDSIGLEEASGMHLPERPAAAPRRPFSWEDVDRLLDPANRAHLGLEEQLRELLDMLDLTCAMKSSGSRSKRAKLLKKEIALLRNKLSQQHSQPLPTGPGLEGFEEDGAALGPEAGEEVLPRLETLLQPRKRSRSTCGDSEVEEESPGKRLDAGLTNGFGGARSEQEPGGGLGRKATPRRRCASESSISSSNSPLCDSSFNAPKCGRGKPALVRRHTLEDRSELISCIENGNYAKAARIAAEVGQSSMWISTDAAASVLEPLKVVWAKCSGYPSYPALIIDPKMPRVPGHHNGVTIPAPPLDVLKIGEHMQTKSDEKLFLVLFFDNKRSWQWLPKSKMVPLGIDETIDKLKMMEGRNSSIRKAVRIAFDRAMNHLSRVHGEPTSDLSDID

CWR22R [3] = experiment: Antiproliferative activity against AR-positive human 22Rv1 cells assessed as reduction in cell viability incubated for 96 hrs by cell-titer glo assay; type: functional, cell-based; details: 22Rv1, 96 h
Summary of the method: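 Prostate cancer cells treated across a concentration range; viability read by CellTiter-Glo luminescence; experiments in triplicate; IC50 derived from the dose–response curves.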

CWR22R [4] = experiment: Inhibition of colony formation in human 22Rv1 cells incubated for 14 days by crystal violet staining based assay; type: functional, cell-based; details: dose 0.5-2 µM, time 14.0 day
Summary of the method: (§2)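 22Rv1 cells cultured with vehicle (DMSO) or compound at 0.5, 1.0 or 2.0 µM for 14 days, then stained and colonies assessed.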

VCaP [5] = experiment: Inhibition of BET bromodomain in human VCaP cells assessed as suppression of Myc mRNA expression at 5 uM incubated for 48 hrs by SYBR green dye based qRT-PCR analysis; type: cell-based
Summary of the method: (§3)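 LNCaP or VCaP cells exposed to vehicle (DMSO) or compound at 5 µM for 48 h; mRNA levels measured by qRT-PCR; mean ± s.e.m., n = 3; two-tailed Student's t-test.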

HeLa = experiment: Antiproliferative activity against human HeLa cells assessed as reduction in cell viability incubated for 72 hrs by cell-titer glo assay; type: functional, cell-based
Hs-578T = experiment: Antiproliferative activity against human Hs-578T cells assessed as reduction in cell viability incubated for 72 hrs by cell-titer glo assay; type: functional, cell-based
LNCaP [6] = experiment: Inhibition of BET bromodomain in human LNCaP cells assessed as suppression of PSA mRNA expression at 5 uM incubated for 48 hrs by SYBR green dye based qRT-PCR analysis; type: cell-based; summary of the method: as §3
CWR22R [7] = experiment: Inhibition of colony formation in human 22Rv1 cells at 0.5 uM incubated for 14 days by crystal violet staining based assay; type: functional, cell-based; details: time 14.0 day; summary of the method: as §2
LNCaP [8] = experiment: Inhibition of BET bromodomain in human LNCaP cells assessed as suppression of Myc mRNA expression at 5 uM incubated for 48 hrs by SYBR green dye based qRT-PCR analysis; type: cell-based; summary of the method: as §3
PC-3 = experiment: Antiproliferative activity against AR-negative human PC-3 cells assessed as reduction in cell viability incubated for 96 hrs by cell-titer glo assay; type: functional, cell-based; details: PC-3, 96 h
22Rv1 = experiment: Inhibition of BET bromodomain in human 22Rv1 cells assessed as suppression of AR-V7 protein expression at 1 to 16 uM incubated for 48 hrs by western blot analysis; type: cell-based; details: dose 1-16 µM
MCF7 = experiment: Antiproliferative activity against human MCF-7 cells assessed as reduction in cell viability incubated for 96 hrs by cell-titer glo assay; type: functional, cell-based; details: MCF7, 96 h
VCaP [9] = experiment: Inhibition of BET bromodomain in human VCaP cells assessed as suppression of KLK2 mRNA expression at 5 uM incubated for 48 hrs by SYBR green dye based qRT-PCR analysis; type: cell-based; summary of the method: as §3
[10] = AUC in Sprague-Dawley rat at 2 mg/kg, iv by LC/MS analysis; type: ADME, organism-based; parameters: dose 2 mg/kg; details: in vivo
Summary of the method: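 Sprague-Dawley rats dosed iv at 2 mg/kg (a separate oral arm received 10 mg/kg); plasma exposure parameters derived from the concentration–time profile.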

VCaP [11] = experiment: Inhibition of BET bromodomain in human VCaP cells assessed as suppression of PSA mRNA expression at 5 uM incubated for 48 hrs by SYBR green dye based qRT-PCR analysis; type: cell-based; summary of the method: as §3
A549 = experiment: Antiproliferative activity against human A549 cells assessed as reduction in cell viability incubated for 72 hrs by cell-titer glo assay; type: functional, cell-based; details: A549, 72 h
LNCaP [12] = experiment: Inhibition of BET bromodomain in human LNCaP cells assessed as suppression of KLK2 mRNA expression at 5 uM incubated for 48 hrs by SYBR green dye based qRT-PCR analysis; type: cell-based; summary of the method: as §3
[13] = Toxicity in CB17/IcrHSD-Prkdc-SCID mouse xenografted with human LNCaP C4-2B cells assessed as effect on animal behaviour at 50 mg/kg, ip administered 5 times per week for 25 days; type: organism-based; details: in vivo, 600 h, time 25 day
Summary of the method: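 C4-2B xenograft mice randomized once tumors reached about 100 mm3. Vehicle or compound given i.p. at 50 mg/kg, five times per week, over a 25-day treatment period. Tolerability judged from body weight, tracked across treatment days, and from general behaviour.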

SMILES	ΔTm [1] [°C]	ΔTm [2] [°C]	IC50 (CWR22R [3]) [nM]	inhibition (CWR22R [4])	inhibition (VCaP [5])	IC50 (HeLa) [nM]	IC50 (Hs-578T) [nM]	inhibition (LNCaP [6])	inhibition (CWR22R [7])	inhibition (LNCaP [8])	IC50 (PC-3) [nM]	inhibition (22Rv1)	IC50 (MCF7) [nM]	inhibition (VCaP [9])	AUC [10] [ng·h/mL]	inhibition (VCaP [11])	IC50 (A549) [nM]	inhibition (LNCaP [12])	Activity [13]
Cc1noc2c(Br)cc(-c3nc4ccc(N5CCOCC5)cc4n3CC3CCCCC3)cc12	-0.6	0	640	–	–	–	–	–	–	–	–	–	–	–	–	–	–	–	–
COc1cc2onc(C)c2cc1NS(=O)(=O)c1cc(Br)ccc1OC	0	-0.1	1500	Dose-dependent effect	Active	> 5000	1000	Active	Active	Active	> 3000	Active	1000	Active	1170	Active	> 5000	Active	Non-Toxic
Cc1noc2ccc(-c3nc4ccc(N5CCOC[C@@H]5C)cc4n3CC3CCCCC3)cc12	-0.6	0.3	700	Dose-dependent effect	Active	> 5000	1000	Active	Active	Active	> 3000	Active	1000	Active	881	Active	2500	Active	Non-Toxic
CNc1cc2onc(C)c2cc1NS(=O)(=O)c1cc(Br)ccc1OC	0.3	-0.4	6730	–	–	–	–	–	–	–	–	–	–	–	–	–	–	–	–

— ChEMBL document CHEMBL4765238, “Structure-Based Discovery and Optimization of Benzo[ d]isoxazole Derivatives as Potent and Selective BET Inhibitors for Potential Treatment of Castration-Resistant Prostate Cancer (CRPC)” (J Med Chem, 2018)
